Each structure is given as a SMILES string. Calls of active or inactive are those of the source.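 Rule for the calls: active = relative activity ratio above 1.25 at every tested dose; inactive = the rest.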

Our source for the relative activity ratio values is PubChem BioAssay AID624314 (The Scripps Research Institute Molecular Screening Center, 2012).

The test system of the experiment is HEK293 3B-HSD promoter CAT reporter, ELISA absorbance. Put plainly: CAT reporter under 3B-HSD promoter control – cell-based, absorbance, counter-screen for DAX1 (NR0B1) inhibitor project, late-stage follow-up (AID 624314). The following applies: at 100 µM (top of the series). In a few lines:
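Test system: transfected HEK293 cells with DAX-1, SF-1, 3β-HSD2 promoter CAT / Compound dosing: 3 doses, 1:2 steps, from 100 µM / Timing: compound exposure 16 h at 37 °C / Technique: CAT EIA absorbance / Replication: triplicate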

As for `Cn1c(=O)n(C)c2cc(C(=O)Nc3ccc4c(c3)OCCO4)ccc21`, the relative activity ratio was 0.26 (inactive). `Cn1c(=O)n(C)c2cc(C(=O)Nc3ccc4c(c3)OCO4)ccc21`: the relative activity ratio is 0.34 (inactive).
